Laboratory results from PubChem BioAssay.
Activity calls are given as the source filed them. Unless noted, no stated cut-off is given here; in the data, active means inhibition above about 30%; inactive means the rest.

Columns and labels:
[1] = reduced viability of SK-BR-3 breast cancer cells – cell-based, 24 h, human, pilot screen (AID 572;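 active means viability at or below 10% of carrier control in both of two separate runs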;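 further: compound exposure lasted between 18 and 24 h rather than exactly 24 h; 100% = carrier-treated control wells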); conditions: SK-BR-3 viability, CellTiter-Glo luminescence, at 10 µM, stronger effect = lower value
[2] = HUVEC growth inhibition – cell-based, human, primary screen (AID 575;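 active means viability at or below 30% in both replicate assays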;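 further: 100% = median of untreated cell wells with 0.1% DMSO on each plate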); conditions: HUVEC proliferation, CellTiter-Glo luminescence, 72 h; at 10 µM; stronger effect = lower value
How it was run: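 Test system: primary human umbilical vein endothelial cells; medium: endothelial basal medium with 2% FBS plus growth supplements; dosing: 10 µM compound only; times: 72 h treatment at 37 °C; signal: CTG luminescence; read-out: % viability relative to median vehicle-well signal on each plate; control set: vehicle and MePR control wells; plate: 384-well, collagen-coated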

[3] = H69AR cell proliferation blockers – human, duplicate replicates, primary screen (AID 580;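 active means viability at or under a set limit in both replicates, limit being median viability minus 3 SD, cut at about 48% in these data, passing the limit was not always enough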;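 further: 100% = mean luminescence of untreated wells and 0% = no signal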); conditions: H69AR lung tumor cells viability, ATP luminescence, 72 h; at 10 µM; stronger effect = lower value
[4] = MRP1 drug-resistance reversers in H69AR cells – cell-based, doxorubicin co-treatment, pilot screen (AID 601;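 active means viability loss from added drug above about 55%, and viability with drug at most 40%, in both replicates, limit read from the data, passing the limit was not always enough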); conditions: CellTiter-Glo, 72 h, at 10 µM; for differential viability (reversal): stronger effect = higher value
[5] = yeast transport mutant growth inhibition pilot in 384-well plates, post-Golgi transport modulator project (AID 636; in the data active means inhibition above about 31%); conditions: absorbance 615 nm, about 18 h, stronger effect = higher value
[6] = growth suppression of yeast trafficking mutant, preliminary HTS, modulators of trafficking downstream of Golgi apparatus project, 1536-format plate, OD 615 nm (AID 637); conditions: yeast transport mutant growth, absorbance 615 nm, 18 h; stronger effect = higher value
[7] = H69AR cells + 2 uM doxorubicin, measured here: viability with 2 uM doxorubicin, stronger effect = lower value
[8] = H69AR cells, compound alone cytotoxicity

Structure (SMILES) | viability [1] | viability [2] | viability [3] | differential viability (reversal) ([4]; H69AR cells + 2 uM doxorubicin) | viability [4, 7] [%] | viability [4, 8] [%] | inhibition [5] | inhibition [6]
CCN1CCc2c(C#N)c(N3CCCCC3)nc(NCc3ccccc3)c2C1 | 103% (inactive) | 2.17% (active) | 16.3% (active) | -10.1% (inactive) | 26.4 | 16.3 | -4.4% (inactive) | 16.6% (inactive)
O=S1(=O)CCN2C(=N1)SC1=C2CCN(Cc2ccccc2)C1 | 106% (inactive) | 96.7% (inactive) | 89% (inactive) | -1.18% (inactive) | 90.2 | 89 | -9.04% (inactive) | 3.09% (inactive)
CCCCOC(=O)Nc1nccs1 | 101% (inactive) | 107% (inactive) | 103% (inactive) | 1.28% (inactive) | 101 | 103 | -5.33% (inactive) | -3.27% (inactive)
Fc1ccccc1Cn1nnc2c(-n3ccnc3)ncnc21 | 115% (inactive) | 99.9% (inactive) | 92.3% (inactive) | 15.2% (inactive) | 77.1 | 92.3 | -3.01% (inactive) | -3.71% (inactive)
CCC1CCCCN1CCCNC(=O)c1ccc(CS(=O)(=O)Cc2ccccc2F)o1 (configuration not stated) | 106% (inactive) | 114% (inactive) | 92.9% (inactive) | -12.3% (inactive) | 105 | 92.9 | -7.4% (inactive) | 2.73% (inactive)
O=c1[nH]c(N2CCCCC2)nc2c1CCCC2 | 95% (inactive) | 96.2% (inactive) | 95.8% (inactive) | 5.24% (inactive) | 90.5 | 95.8 | -4.05% (inactive) | 15.3% (inactive)
CS(=O)(=O)N(CC(=O)NCCSCc1cccc(Cl)c1)c1ccc2c(c1)OCO2 | 94% (inactive) | 97.9% (inactive) | 93.4% (inactive) | -4.33% (inactive) | 97.8 | 93.4 | -2.21% (inactive) | -2.62% (inactive)
CCOC(=O)c1cc(C(C)(C)C)oc1CN | 118% (inactive) | 96.1% (inactive) | 90.8% (inactive) | -1.73% (inactive) | 92.5 | 90.8 | -7.12% (inactive) | 9.35% (inactive)
O=C(CNCC1CCCO1)Nc1ccccc1-n1cccc1 (configuration not stated) | 80% (inactive) | 106% (inactive) | 95.7% (inactive) | 5.03% (inactive) | 90.6 | 95.7 | -8.38% (inactive) | -2.36% (inactive)
CCCS(=O)(=O)N1CCCC(C(=O)NC2CCCC(C)C2C)C1 (configuration not stated) | 101% (inactive) | 113% (inactive) | 94.8% (inactive) | 8.93% (inactive) | 85.8 | 94.8 | -2.73% (inactive) | -3.28% (inactive)
O=C(O)Cc1ccccc1C(=O)O | 120% (inactive) | 92.2% (inactive) | 95.1% (inactive) | -0.3% (inactive) | 95.4 | 95.1 | -6.85% (inactive) | 1.29% (inactive)
O=C(O)c1ccc(S(=O)(=O)Cc2ccccc2)cc1 | 95% (inactive) | 102% (inactive) | 87.3% (inactive) | -7.88% (inactive) | 95.2 | 87.3 | -3.29% (inactive) | 1.45% (inactive)
CCCCC[C@H](O)/C=C/[C@@H]1[C@@H](CCCCCCC(=O)O)[C@@H](O)C[C@H]1O | 113% (inactive) | 89.6% (inactive) | 103% (inactive) | 9.71% (inactive) | 93.6 | 103 | 0.26% (inactive) | 2.33% (inactive)
CCOC(=O)c1c(NC(=O)OC)sc2c1CCC2 | 129% (inactive) | 89.7% (inactive) | 87.1% (inactive) | -0.775% (inactive) | 87.9 | 87.1 | 0.65% (inactive) | -4.75% (inactive)
O=C(NC1CC1)c1ccc(S(=O)(=O)NCC2CCCCC2)cc1 | 112% (inactive) | 79.4% (inactive) | 102% (inactive) | 5.06% (inactive) | 97 | 102 | -6.85% (inactive) | -0.32% (inactive)
O=C(NCCC1=CCCCC1)C1CCN(S(=O)(=O)c2cnc[nH]2)CC1 | 83% (inactive) | 111% (inactive) | 104% (inactive) | 15.5% (inactive) | 88.1 | 104 | -5.6% (inactive) | -1.27% (inactive)
Cc1ccc(-c2ccc(SCC(=O)Nc3nonc3C)nn2)cc1 | 94% (inactive) | 81.8% (inactive) | 88.8% (inactive) | -4.68% (inactive) | 93.5 | 88.8 | -7.57% (inactive) | -0.55% (inactive)
CCOC(=O)C1(c2ccccc2)NC(c2ccc(N(C)C)cc2)C2C(=O)N(C)C(=O)C21 (configuration not stated) | 82% (inactive) | 104% (inactive) | 94.4% (inactive) | 29.2% (inactive) | 65.2 | 94.4 | -8.11% (inactive) | -6.73% (inactive)
COC(=O)C1=C(C)N(Cc2ccco2)C(=O)C1 | 96% (inactive) | 103% (inactive) | 96.1% (inactive) | 5.42% (inactive) | 90.7 | 96.1 | -7.53% (inactive) | 5.82% (inactive)
NS(=O)(=O)c1ccc(CCNC(=O)c2cccnc2)cc1 | 126% (inactive) | 92.3% (inactive) | 97.2% (inactive) | 3.81% (inactive) | 93.4 | 97.2 | -4.46% (inactive) | -0.91% (inactive)
Cc1csc(NC(=O)Nc2cccc(Cl)c2)n1 | 102% (inactive) | 75% (inactive) | 98.6% (inactive) | 8.58% (inactive) | 90 | 98.6 | -3.73% (inactive) | -1.09% (inactive)
CCOC(=O)c1cccc(NC(=O)CSc2nnc(-c3cccnc3)n2C)c1 | 99% (inactive) | 107% (inactive) | 98.3% (inactive) | 5.64% (inactive) | 92.7 | 98.3 | -3.38% (inactive) | -0.73% (inactive)
Cc1onc(-c2ccccc2)c1C(=O)NCCN1CCOCC1 | 94% (inactive) | 102% (inactive) | 98% (inactive) | 10.1% (inactive) | 87.9 | 98 | -4.93% (inactive) | -4% (inactive)
Cc1cc(=O)n2[nH]c(-c3ccc(Cl)cc3)cc2n1 | 108% (inactive) | 75.8% (inactive) | 99.2% (inactive) | 8.53% (inactive) | 90.7 | 99.2 | -4.66% (inactive) | 5.45% (inactive)
